In brackets after ≈: the same amount, converted by molar mass.
Legend:
Salmonella typhimurium [1] = assay: Mutagenicity in Salmonella typhimurium TA100 at 0.156 mg/ml after 48 hrs by AMES MPF assay in presence of Sprague-Dawley rat liver microsomal S9 fraction relative to baseline; assay type: toxicity, organism-based; settings: salmonella enterica subsp. enterica serovar typhimurium
Procedure, shortened: (§1)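 Ames MPF fluctuation test with TA98/TA100. Overnight cultures (37 °C, 14–16 h) mixed with exposure medium; ±Aroclor-1254-induced rat liver S9 (final 4.5% v/v). Compounds in DMSO, 0.156–5 mg/mL. 90 min exposure at 37 °C, then indicator medium; 48 wells per concentration, 48 h at 37 °C, in triplicate. Yellow wells counted; fold induction over baseline (mean + 1 SD of zero-dose control).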

Salmonella typhimurium [2] = assay: Mutagenicity in Salmonella typhimurium TA98 at 0.3125 mg/ml after 48 hrs by AMES MPF assay in absence of Sprague-Dawley rat liver microsomal S9 fraction relative to baseline; assay type: toxicity, organism-based; settings: salmonella enterica subsp. enterica serovar typhimurium; procedure, shortened: as §1
Salmonella typhimurium [3] = assay: Mutagenicity in Salmonella typhimurium TA100 at 0.625 mg/ml after 48 hrs by AMES MPF assay in presence of Sprague-Dawley rat liver microsomal S9 fraction relative to baseline; assay type: toxicity, organism-based; settings: salmonella enterica subsp. enterica serovar typhimurium; procedure, shortened: as §1
Salmonella typhimurium [4] = assay: Mutagenicity in Salmonella typhimurium TA100 at 2.5 mg/ml after 48 hrs by AMES MPF assay in absence of Sprague-Dawley rat liver microsomal S9 fraction relative to baseline; assay type: toxicity, organism-based; settings: salmonella enterica subsp. enterica serovar typhimurium; procedure, shortened: as §1
Aspergillus flavus = assay: Antifungal activity against Aspergillus flavus NRRL 980 after 72 hrs by broth microdilution assay; assay type: functional; settings: NRRL 980, 72 h
Procedure, shortened: (§2)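 Compounds dissolved in DMSO, diluted in sterile distilled water from 4 to 0.0039 mg/mL. Molds grown on PDA at 25 °C for 5 days, suspended in double-strength PDB at 10⁵ spores/mL. Incubated at 25 °C for 72 h; mycelial growth read under stereo microscope. MIC = lowest concentration inhibiting visible growth. Ketoconazole reference.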

Candida parapsilosis = assay: Antifungal activity against Candida parapsilosis NRLL Y 12696 after 48 hrs by broth microdilution assay; assay type: functional; settings: Lodderomyces parapsilosis, NRLL Y 12696, 48 h
Procedure, shortened: (§3)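 Broth microdilution of DMSO stocks serially diluted in sterile water (4 to 0.0039 mg/mL). Yeasts grown on SDA at 37 °C for 24 h, suspended in double-strength PDB at 10⁵ spores/mL. Incubated at 37 °C for 48 h, then sprayed with 0.5% aqueous TTC. MIC = lowest concentration inhibiting visible growth. Ketoconazole reference.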

Salmonella typhimurium [5] = assay: Mutagenicity in Salmonella typhimurium TA100 at 2.5 mg/ml after 48 hrs by AMES MPF assay in presence of Sprague-Dawley rat liver microsomal S9 fraction relative to baseline; assay type: toxicity, organism-based; settings: salmonella enterica subsp. enterica serovar typhimurium; procedure, shortened: as §1
Salmonella typhimurium [6] = assay: Mutagenicity in Salmonella typhimurium TA98 at 1.25 mg/ml after 48 hrs by AMES MPF assay in presence of Sprague-Dawley rat liver microsomal S9 fraction relative to baseline; assay type: toxicity, organism-based; settings: salmonella enterica subsp. enterica serovar typhimurium; procedure, shortened: as §1
Salmonella typhimurium [7] = assay: Mutagenicity in Salmonella typhimurium TA100 at 0.156 mg/ml after 48 hrs by AMES MPF assay in absence of Sprague-Dawley rat liver microsomal S9 fraction relative to baseline; assay type: toxicity, organism-based; settings: salmonella enterica subsp. enterica serovar typhimurium; procedure, shortened: as §1
Pichia kudriavzevii = assay: Antifungal activity against Candida krusei NRLL Y 7179 after 48 hrs by broth microdilution assay; assay type: functional; settings: NRLL Y 7179, 48 h; procedure, shortened: as §3
Salmonella typhimurium [8] = assay: Mutagenicity in Salmonella typhimurium TA98 at 5 mg/ml after 48 hrs by AMES MPF assay in absence of Sprague-Dawley rat liver microsomal S9 fraction relative to baseline; assay type: toxicity, organism-based; settings: salmonella enterica subsp. enterica serovar typhimurium; procedure, shortened: as §1
[Candida] zeylanoides = Antifungal activity against Candida zeylanoides NRLL Y 1774 after 48 hrs by broth microdilution assay; assay type: functional; settings: Dujonia zeylanoides, NRLL Y 1774, 48 h; procedure, shortened: as §3
Salmonella typhimurium [9] = assay: Mutagenicity in Salmonella typhimurium TA98 at 0.625 mg/ml after 48 hrs by AMES MPF assay in absence of Sprague-Dawley rat liver microsomal S9 fraction relative to baseline; assay type: toxicity, organism-based; settings: salmonella enterica subsp. enterica serovar typhimurium; procedure, shortened: as §1
Salmonella typhimurium [10] = assay: Mutagenicity in Salmonella typhimurium TA98 at 5 mg/ml after 48 hrs by AMES MPF assay in presence of Sprague-Dawley rat liver microsomal S9 fraction relative to baseline; assay type: toxicity, organism-based; settings: salmonella enterica subsp. enterica serovar typhimurium; procedure, shortened: as §1
Salmonella typhimurium [11] = assay: Mutagenicity in Salmonella typhimurium TA98 at 0.625 mg/ml after 48 hrs by AMES MPF assay in presence of Sprague-Dawley rat liver microsomal S9 fraction relative to baseline; assay type: toxicity, organism-based; settings: salmonella enterica subsp. enterica serovar typhimurium; procedure, shortened: as §1
Aspergillus parasiticus = assay: Antifungal activity against Aspergillus parasiticus NRRL 465 after 72 hrs by broth microdilution assay; assay type: functional; settings: NRRL 465, 72 h; procedure, shortened: as §2
Salmonella typhimurium [12] = assay: Mutagenicity in Salmonella typhimurium TA98 at 2.5 mg/ml after 48 hrs by AMES MPF assay in absence of Sprague-Dawley rat liver microsomal S9 fraction relative to baseline; assay type: toxicity, organism-based; settings: salmonella enterica subsp. enterica serovar typhimurium; procedure, shortened: as §1
Fusarium solani = assay: Antifungal activity against Fusarium solani NRRL 13414 after 72 hrs by broth microdilution assay; assay type: functional; settings: NRRL 13414, 72 h; procedure, shortened: as §2
Salmonella typhimurium [13] = assay: Mutagenicity in Salmonella typhimurium TA100 at 0.625 mg/ml after 48 hrs by AMES MPF assay in absence of Sprague-Dawley rat liver microsomal S9 fraction relative to baseline; assay type: toxicity, organism-based; settings: salmonella enterica subsp. enterica serovar typhimurium; procedure, shortened: as §1
Salmonella typhimurium [14] = assay: Mutagenicity in Salmonella typhimurium TA98 at 0.156 mg/ml after 48 hrs by AMES MPF assay in presence of Sprague-Dawley rat liver microsomal S9 fraction relative to baseline; assay type: toxicity, organism-based; settings: salmonella enterica subsp. enterica serovar typhimurium; procedure, shortened: as §1
Salmonella typhimurium [15] = assay: Mutagenicity in Salmonella typhimurium TA98 at 2.5 mg/ml after 48 hrs by AMES MPF assay in presence of Sprague-Dawley rat liver microsomal S9 fraction relative to baseline; assay type: toxicity, organism-based; settings: salmonella enterica subsp. enterica serovar typhimurium; procedure, shortened: as §1
[16] = Cytotoxicity against mouse NIH/3T3 cells after 24 hrs by XTT assay; assay type: cell-based; settings: NIH3T3, 24 h
Procedure, shortened: (§4)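 A549 cells in RPMI and NIH/3T3 cells in DMEM, each with fetal calf serum, antibiotics and 7.5% NaHCO₃, at 37 °C, 5% CO₂. Seeded at 20,000 cells/well, 24 h, then compounds added in medium at 500–3.9 doses (final DMSO <0.1%) for 24 h. XTT read after 3 h at 480 nm (ref 680 nm). IC₅₀ by non-linear regression; triplicates; cisplatin control.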

Aspergillus niger = assay: Antifungal activity against Aspergillus niger ATCC 1094 after 72 hrs by broth microdilution assay; assay type: functional; settings: ATCC 1094, 72 h; procedure, shortened: as §2
Candida albicans = assay: Antifungal activity against Candida albicans ATCC 90028 after 48 hrs by broth microdilution assay; assay type: functional; settings: ATCC 90028, 48 h; procedure, shortened: as §3
Salmonella typhimurium [17] = assay: Mutagenicity in Salmonella typhimurium TA100 at 1.25 mg/ml after 48 hrs by AMES MPF assay in presence of Sprague-Dawley rat liver microsomal S9 fraction relative to baseline; assay type: toxicity, organism-based; settings: salmonella enterica subsp. enterica serovar typhimurium; procedure, shortened: as §1
Candida tropicalis = assay: Antifungal activity against Candida tropicalis NRLL Y 12968 after 48 hrs by broth microdilution assay; assay type: functional; settings: NRLL Y 12968, 48 h; procedure, shortened: as §3
Salmonella typhimurium [18] = assay: Mutagenicity in Salmonella typhimurium TA98 at 0.156 mg/ml after 48 hrs by AMES MPF assay in absence of Sprague-Dawley rat liver microsomal S9 fraction relative to baseline; assay type: toxicity, organism-based; settings: salmonella enterica subsp. enterica serovar typhimurium; procedure, shortened: as §1
A549 = assay: Antiproliferative activity against human A549 cells after 24 hrs by XTT assay; assay type: functional, cell-based; settings: A549, 24 h; procedure, shortened: as §4
Salmonella typhimurium [19] = assay: Mutagenicity in Salmonella typhimurium TA100 at 5 mg/ml after 48 hrs by AMES MPF assay in presence of Sprague-Dawley rat liver microsomal S9 fraction relative to baseline; assay type: toxicity, organism-based; settings: salmonella enterica subsp. enterica serovar typhimurium; procedure, shortened: as §1
Nakaseomyces glabratus = assay: Antifungal activity against Candida glabrata clinical isolate after 48 hrs by broth microdilution assay; assay type: functional; procedure, shortened: as §3
Salmonella typhimurium [20] = assay: Mutagenicity in Salmonella typhimurium TA98 at 1.25 mg/ml after 48 hrs by AMES MPF assay in absence of Sprague-Dawley rat liver microsomal S9 fraction relative to baseline; assay type: toxicity, organism-based; settings: salmonella enterica subsp. enterica serovar typhimurium; procedure, shortened: as §1
Salmonella typhimurium [21] = assay: Mutagenicity in Salmonella typhimurium TA98 at 0.3125 mg/ml after 48 hrs by AMES MPF assay in presence of Sprague-Dawley rat liver microsomal S9 fraction relative to baseline; assay type: toxicity, organism-based; settings: salmonella enterica subsp. enterica serovar typhimurium; procedure, shortened: as §1
Salmonella typhimurium [22] = assay: Mutagenicity in Salmonella typhimurium TA100 at 5 mg/ml after 48 hrs by AMES MPF assay in absence of Sprague-Dawley rat liver microsomal S9 fraction relative to baseline; assay type: toxicity, organism-based; settings: salmonella enterica subsp. enterica serovar typhimurium; procedure, shortened: as §1
Salmonella typhimurium [23] = assay: Mutagenicity in Salmonella typhimurium TA100 at 1.25 mg/ml after 48 hrs by AMES MPF assay in absence of Sprague-Dawley rat liver microsomal S9 fraction relative to baseline; assay type: toxicity, organism-based; settings: salmonella enterica subsp. enterica serovar typhimurium; procedure, shortened: as §1
Salmonella typhimurium [24] = assay: Mutagenicity in Salmonella typhimurium TA100 at 0.3125 mg/ml after 48 hrs by AMES MPF assay in presence of Sprague-Dawley rat liver microsomal S9 fraction relative to baseline; assay type: toxicity, organism-based; settings: salmonella enterica subsp. enterica serovar typhimurium; procedure, shortened: as §1
Salmonella typhimurium [25] = assay: Mutagenicity in Salmonella typhimurium TA100 at 0.3125 mg/ml after 48 hrs by AMES MPF assay in absence of Sprague-Dawley rat liver microsomal S9 fraction relative to baseline; assay type: toxicity, organism-based; settings: salmonella enterica subsp. enterica serovar typhimurium; procedure, shortened: as §1

Fc1ccc(C2CC(c3ccc(Cl)s3)=NN2c2nc(-c3ccc(Cl)cc3)cs2)cc1 (stereo not drawn)
fold change (FC) (Salmonella typhimurium [1]): 3.23 | fold change (FC) (Salmonella typhimurium [2]): 0 | fold change (FC) (Salmonella typhimurium [3]): 3.46 | fold change (FC) (Salmonella typhimurium [4]): 1 | MIC (Aspergillus flavus): 125 µg/mL (≈ 263 µM) | MIC (Candida parapsilosis): 250 µg/mL (≈ 527 µM) | fold change (FC) (Salmonella typhimurium [5]): 3 | fold change (FC) (Salmonella typhimurium [6]): 0.81 | fold change (FC) (Salmonella typhimurium [7]): 1.67 | MIC (Pichia kudriavzevii): 250 µg/mL (≈ 527 µM) | fold change (FC) (Salmonella typhimurium [8]): 1 | MIC ([Candida] zeylanoides): 250 µg/mL (≈ 527 µM) | fold change (FC) (Salmonella typhimurium [9]): 0 | fold change (FC) (Salmonella typhimurium [10]): 0.81 | fold change (FC) (Salmonella typhimurium [11]): 0.95 | MIC (Aspergillus parasiticus): 250 µg/mL (≈ 527 µM) | fold change (FC) (Salmonella typhimurium [12]): 0.67 | MIC (Fusarium solani): 250 µg/mL (≈ 527 µM) | fold change (FC) (Salmonella typhimurium [13]): 0.33 | fold change (FC) (Salmonella typhimurium [14]): 0.68 | fold change (FC) (Salmonella typhimurium [15]): 0.54 | IC50 [16]: > 500 µg/mL | MIC (Aspergillus niger): 250 µg/mL (≈ 527 µM) | MIC (Candida albicans): 250 µg/mL (≈ 527 µM) | fold change (FC) (Salmonella typhimurium [17]): 3.69 | MIC (Candida tropicalis): 250 µg/mL (≈ 527 µM) | fold change (FC) (Salmonella typhimurium [18]): 0 | IC50 (A549): 125 µg/mL (≈ 263 µM) | fold change (FC) (Salmonella typhimurium [19]): 3.92 | MIC (Nakaseomyces glabratus): 125 µg/mL (≈ 263 µM) | fold change (FC) (Salmonella typhimurium [20]): 0.67 | fold change (FC) (Salmonella typhimurium [21]): 0.81 | fold change (FC) (Salmonella typhimurium [22]): 0.33 | fold change (FC) (Salmonella typhimurium [23]): 0.33 | fold change (FC) (Salmonella typhimurium [24]): 3.92 | fold change (FC) (Salmonella typhimurium [25]): 0.67

Cc1ccc(C2=NN(c3nc(-c4ccc5c(c4)OCO5)cs3)C(c3ccc(F)cc3)C2)s1 (stereo not drawn)
MIC (Aspergillus flavus): 250 µg/mL (≈ 539 µM) | MIC (Candida parapsilosis): 250 µg/mL (≈ 539 µM) | MIC (Pichia kudriavzevii): 250 µg/mL (≈ 539 µM) | MIC ([Candida] zeylanoides): 250 µg/mL (≈ 539 µM) | MIC (Aspergillus parasiticus): 250 µg/mL (≈ 539 µM) | MIC (Fusarium solani): 250 µg/mL (≈ 539 µM) | IC50 [16]: 125 µg/mL (≈ 270 µM) | MIC (Aspergillus niger): 250 µg/mL (≈ 539 µM) | MIC (Candida albicans): 250 µg/mL (≈ 539 µM) | MIC (Candida tropicalis): 250 µg/mL (≈ 539 µM) | IC50 (A549): 173 µg/mL (≈ 374 µM) | MIC (Nakaseomyces glabratus): 250 µg/mL (≈ 539 µM)

From ChEMBL document CHEMBL3407339, “A novel series of thiazolyl-pyrazoline derivatives: synthesis and evaluation of antifungal activity, cytotoxicity and genotoxicity” (Eur J Med Chem, 2015)
